From ChEMBL document CHEMBL4808183, “Betulonic Acid Derivatives Interfering with Human Coronavirus 229E Replication via the nsp15 Endoribonuclease” (J Med Chem, 2021)
Activity calls are given as the source filed them. The rule behind the calls is not given here.

Legend:
[1] = molecular target: Replicase polyprotein 1ab (Human coronavirus 229E) (UniProt P0C6X1); assay: Inhibition of nsp15 in Human coronavirus 229E infected in human embryonic lung fibroblast cells assessed as reduction in viral RNA synthesis at early stage of RNA synthesis at 6.3 uM treated 6 hrs post infection by RT-qPCR based time-of-addition assay; format: cell-based
[2] = (§1) Antiviral activity against Human coronavirus 229E infected in human embryonic lung fibroblast cells assessed as reduction in virus-induced cytopathic effect incubated for 5 days by MTS cell viability assay; format: functional, cell-based; settings: 120 h
Outline: (§2)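 Confluent HEL cell cultures given serial compound dilutions together with HCoV-229E at MOI 100 and held 5 days at 35 °C. Virus-induced CPE was scored by microscopy. MTS reagent was then added and absorbance at 490 nm read 24 h later. EC50 was taken from the MTS or microscopic read-out and CC50 from MTS. SI = CC50/EC50, both by MTS. Mean ± SEM of three independent experiments.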

Vaccinia virus = assay: Antiviral activity against Vaccinia virus; format: functional, organism-based; settings: Orthopoxvirus vaccinia
Yellow fever virus = assay: Antiviral activity against Yellow fever virus; format: functional, organism-based
[3] = system: Herpes simplex virus unknown type; assay: Antiviral activity against Herpes simplex virus; format: functional
Coxsackievirus B4 = assay: Antiviral activity against Coxsackie B4 virus; format: functional, organism-based
[4] = Antiviral activity against Human coronavirus 229E infected in human embryonic lung fibroblast cells assessed as reduction in virus-induced cytopathic effect incubated for 5 days by microscopy; format: functional, cell-based; settings: 120 h; outline: as §2
Punta Toro virus = assay: Antiviral activity against Punta Toro virus; format: functional, organism-based
[5] = molecular target: Replicase polyprotein 1ab (Human coronavirus 229E) (UniProt P0C6X1); assay: Inhibition of nsp15 in wild type Human coronavirus 229E infected in human embryonic lung fibroblast cells assessed as reduction in virus yield; format: cell-based
Outline: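 Confluent HEL cells (or semiconfluent 16HBE) with serial compound dilutions, infected with wild-type HCoV-229E at MOI 100. After 4 h at 35 °C the inoculum was removed and compound re-added. Supernatants were taken at 3 days p.i., lysed, and heated 10 min at 75 °C. Three independent experiments.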

Influenza A virus = assay: Antiviral activity against Influenza virus; format: functional
[6] = system: Vesicular stomatitis virus; assay: Antiviral activity against Vesicular stomatitis virus; format: functional, organism-based
SARS-CoV-2 = assay: Antiviral activity against SARS-CoV-2 infected in eGFP expressing Vero E6 cells assessed as reduction in virus-induced cytopathic effect cells pretreated for 24 hrs measure after 4 days post infection by MTS cell viability assay; format: functional, organism-based; settings: Severe acute respiratory syndrome coronavirus 2
[7] = system: Respiratory syncytial virus; assay: Antiviral activity against Respiratory syncytial virus; format: functional, organism-based
[8] = system: Human immunodeficiency virus; assay: Antiviral activity against HIV; format: functional, organism-based
[9] = molecular target: Replicase polyprotein 1ab (Human coronavirus 229E) (UniProt P0C6X1); assay: Inhibition of nsp15 in Human coronavirus 229E infected in human embryonic lung fibroblast cells assessed as reduction in viral RNA synthesis at early stage of RNA synthesis at 15 uM treated 6 hrs post infection by RT-qPCR based time-of-addition assay; format: cell-based
Outline: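 Confluent HEL cells infected with HCoV-229E (MOI 100). Compound at 15 μM was added at -0.5 to 8 h p.i. At 16 h p.i. cells were washed with ice-cold PBS and lysed on ice, then heated 10 min at 75 °C and DNase-treated. Viral RNA was measured by one-step RT-qPCR against the N gene, using a plasmid standard for absolute copies. Values are relative to the no-compound virus control, from two independent experiments.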

[10] = Antiviral activity against Human coronavirus 229E harboring reverse engineered EndoU-deficient H250A mutant infected in human embryonic lung fibroblast cells assessed as fold reduction in virus yield measured up to 40 uM; format: functional; settings: dose microM <=40
Outline: (§3)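 Virus yield assay in confluent HEL cells. Serial compound dilutions were added, and cells were infected at MOI 100 with wild-type, EndoU-deficient (H250A nsp15) or passage-selected (K60R or T66I nsp15) HCoV-229E. After 4 h at 35 °C, the inoculum was removed and compound re-added. Supernatant was lysed at 3 days p.i. and N-gene RNA copies measured by one-step RT-qPCR. Results are fold reduction versus the no-compound control, from three independent experiments.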

Sindbis virus = assay: Antiviral activity against Sindbis virus; format: functional, organism-based
Reovirus sp. = assay: Antiviral activity against Reovirus-1; format: functional, organism-based
[11] = as §1, with “Selectivity index, ratio of CC50 for cytotoxicity against mock-infected human embryonic lung fibroblast cells incubated for 5 days by MTS assay to EC50 for antiviral” for “Antiviral”; format: toxicity, cell-based; settings: time 5 day, read-out: Ratio CC50/EC50; outline: as §2
Human adenovirus 2 = assay: Antiviral activity against Adenovirus; format: functional
Human respirovirus 3 = assay: Antiviral activity against Parainfluenza-3 virus; format: functional, organism-based
[12] = Cytotoxicity against mock-infected human embryonic lung fibroblast cells incubated for 5 days by MTS assay; format: cell-based; settings: time 5 day; outline: as §2
Fibroblast [13] = assay: Inhibition of nsp15 T66I drug-resistant mutant in Human coronavirus 229E infected in human embryonic lung fibroblast cells assessed as reduction in virus yield; format: cell-based; outline: as §3
Fibroblast [14] = assay: Inhibition of nsp15 K60R drug-resistant mutant in Human coronavirus 229E infected in human embryonic lung fibroblast cells assessed as reduction in virus yield; format: cell-based; outline: as §3

| SMILES | EC50 [2] [µM] | Activity (Vaccinia virus) | Activity (Yellow fever virus) | Activity [3] | Activity (Coxsackievirus B4) | EC50 [4] [µM] | Activity (Punta Toro virus) | Activity (Influenza A virus) | Activity [6] | Activity [7] | Activity [8] | Activity (Sindbis virus) | Activity (Reovirus sp.) | selectivity ratio at 120 h [11] | Activity (Human adenovirus 2) | Activity (Human respirovirus 3) | CC50 at 120 h [12] [µM] | further results |
| --- | --- | --- | --- | --- | --- | --- | --- | --- | --- | --- | --- | --- | --- | --- | --- | --- | --- | --- |
| CO/C1=C\C(C)=C\[C@@H](C)[C@@H](O)[C@@H](C)C/C(C)=C/C=C/[C@H](OC)[C@@H]([C@@H](C)[C@@H](O)[C@H](C)[C@@]2(O)C[C@@H](O)[C@H](C)[C@@H](C(C)C)O2)OC1=O |  |  |  |  |  |  |  |  |  |  |  |  |  |  |  |  |  | Activity [1]: Active |
| C=C(C)[C@@H]1CC[C@]2(C(=O)O)CC[C@]3(C)[C@H](CC[C@@H]4[C@@]5(C)Cc6nnn([C@@H](C)c7ccccc7)c6C(C)(C)[C@@H]5CC[C@]43C)[C@@H]12 | 0.65 | inactive | inactive | inactive | inactive | 0.6 | inactive | inactive | inactive | inactive | inactive | inactive | inactive | 76 | inactive | inactive | 49 | fold change (FC) [5]: 1480; Activity (SARS-CoV-2): Active; Activity [9]: Active; fold change (FC) [10]: 23; Activity (Fibroblast [13]): inactive; EC99 (Fibroblast [14]): 2.9 µM |
| C=C(C)[C@@H]1CC[C@]2(C(=O)O)CC[C@]3(C)[C@H](CC[C@@H]4[C@@]5(C)Cc6nnn(Cc7cc(OC)cc(OC)c7)c6C(C)(C)[C@@H]5CC[C@]43C)[C@@H]12 | 2.4 | inactive | inactive | inactive | inactive | 1.6 | inactive | inactive | inactive | inactive | inactive | inactive | inactive | 7 | inactive | inactive | 17 |  |
| C=C(C)[C@@H]1CC[C@]2(C(=O)O)CC[C@]3(C)[C@H](CC[C@@H]4[C@@]5(C)Cc6nnn(Cc7ccncc7)c6C(C)(C)[C@@H]5CC[C@]43C)[C@@H]12 | 2.5 | inactive | inactive | inactive | inactive | 2.4 | inactive | inactive | inactive | inactive | inactive | inactive | inactive | 7 | inactive | inactive | 17 |  |
| CC(C)[C@@H]1CC[C@]2(C(=O)O)CC[C@]3(C)[C@H](CC[C@@H]4[C@@]5(C)Cc6nnn([C@@H](C)c7ccccc7)c6C(C)(C)[C@@H]5CC[C@]43C)[C@@H]12 | 13 | inactive | inactive | inactive | inactive | 6.1 | inactive | inactive | inactive | inactive | inactive | inactive | inactive | > 7.6 | inactive | inactive | > 99 | Activity (SARS-CoV-2): Active |
| C=C(C)[C@@H]1CC[C@]2(C(=O)O)CC[C@]3(C)[C@H](CC[C@@H]4[C@@]5(C)Cc6nnn([C@H](C)c7ccccc7)c6C(C)(C)[C@@H]5CC[C@]43C)[C@@H]12 | 1.1 | inactive | inactive | inactive | inactive | 0.67 | inactive | inactive | inactive | inactive | inactive | inactive | inactive | > 91 | inactive | inactive | > 100 |  |
| N#C[C@@]1(c2ccc3c(N)ncnn23)O[C@H](CO)[C@@H](O)[C@H]1O [GS-441524] | 2.3 |  |  |  |  | 3.2 |  |  |  |  |  |  |  | > 44 |  |  | > 100 | Activity (Fibroblast [13]): Active; EC99 (Fibroblast [14]): > 40 µM |
| C=C(C)[C@@H]1CC[C@]2(C(=O)O)CC[C@]3(C)[C@H](CC[C@@H]4[C@@]5(C)Cc6nnn(Cc7ccc(C(F)(F)F)cc7)c6C(C)(C)[C@@H]5CC[C@]43C)[C@@H]12 | 4.8 | inactive | inactive | inactive | inactive | 3.6 | inactive | inactive | inactive | inactive | inactive | inactive | inactive | > 10 | inactive | inactive | ≥ 47 |  |
| C=C(C)[C@@H]1CC[C@]2(C(=O)O)CC[C@]3(C)[C@H](CC[C@@H]4[C@@]5(C)Cc6nnn(Cc7ccc(F)cc7)c6C(C)(C)[C@@H]5CC[C@]43C)[C@@H]12 | 2.2 | inactive | inactive | inactive | inactive | 0.88 | inactive | inactive | inactive | inactive | inactive | inactive | inactive | 4 | inactive | inactive | 9.3 |  |
| C=C(C)[C@@H]1CC[C@]2(C(=O)O)CC[C@]3(C)[C@H](CC[C@@H]4[C@@]5(C)Cc6nnn(CCc7c[nH]c8ccc(OC)cc78)c6C(C)(C)[C@@H]5CC[C@]43C)[C@@H]12 | 0.88 | inactive | inactive | inactive | inactive | 0.3 | inactive | inactive | inactive | inactive | inactive | inactive | inactive | 10 | inactive | inactive | 8.9 |  |
| C=C(C)[C@@H]1CC[C@]2(C(=O)O)CC[C@]3(C)[C@H](CC[C@@H]4[C@@]5(C)Cc6nn[nH]c6C(C)(C)[C@@H]5CC[C@]43C)[C@@H]12 | 4.3 | inactive | inactive | inactive | inactive | 3.4 | inactive | inactive | inactive | inactive | inactive | inactive | inactive | 1.9 | inactive | inactive | 8.3 |  |
